Values after ≈ are worked out from the molar mass of the structure shown. Square brackets hold non-standard residues; d marks the D form. Peptide text beside a SMILES is read from it. Gly(N-(CH2)6NH2) = NCCCCCCNCC(=O)O; Nspe = C[C@H](NCC(=O)O)c1ccccc1; NhArg = N=C(N)NCCCCNCC(=O)O; Nphe = O=C(O)CNCc1ccccc1
Assays:
[1] = Selectivity index, ratio of ED50 for human HepG2 cells to MIC for Staphylococcus epidermidis clinical isolate; format: toxicity; conditions: read-out: Selectivity Index
Pseudomonas aeruginosa = test: Antibacterial activity against Pseudomonas aeruginosa PAO1 ATCC 15692 incubated for 16 hrs under shaking condition; format: functional; conditions: PAO1 ATCC 15692, 16 h
Summary of the method: (§1)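 Broth microdilution (Andrews method) in Iso-sensitest broth. Overnight cultures are adjusted to A650 0.07 (0.5 McFarland) and diluted ten-fold. Compounds come from 5 mM DMSO stocks, 2-fold serially diluted, final 2–100 μM in a 1:1 inoculum:compound mix. Incubation is 37 °C for 16 h with shaking. MIC is the lowest concentration giving complete growth inhibition, read by absorbance; triplicate.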

[2] = Selectivity index, ratio of ED50 for human HaCaT cells to MIC for Pseudomonas aeruginosa PAO1 ATCC 15692; format: toxicity; conditions: read-out: Selectivity Index
[3] = Cytotoxicity against human HepG2 cells assessed as reduction in cell viability pretreated for 1 hr followed by DMEM addition measured after 24 hrs by alamar blue assay; format: cell-based; conditions: read-out: ED50
Summary of the method: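 HepG2 cells are kept in DMEM high glucose with 10% heat-inactivated FBS and 1% P/S at 37 °C, 5% CO2, and seeded at 2x10^4 cells/well one day ahead. They are exposed to compounds (100 to 3 µM, from 5 mM DMSO stocks) in 50 µL for 1 h. Medium is then added and cells incubated 24 h. alamarBlue is read after 2 h (Ex 560/Em 600). Triplicate on ≥2 occasions; ED50 from dose-response; DMSO negative control.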

[4] = Selectivity index, ratio of ED50 for human HaCaT cells to MIC for Staphylococcus aureus 3R7089 strain Oxford/ATCC 9144; format: toxicity; conditions: read-out: Selectivity Index
[5] = Selectivity index, ratio of ED50 for human HaCaT cells to MIC for Escherichia coli K-12 W3110 ATCC 27325; format: toxicity; conditions: read-out: Selectivity Index
[6] = Selectivity index, ratio of ED50 for human HaCaT cells to MIC for Staphylococcus epidermidis clinical isolate; format: toxicity; conditions: read-out: Selectivity Index
[7] = Selectivity index, ratio of ED50 for human HepG2 cells to MIC for Escherichia coli K-12 W3110 ATCC 27325; format: toxicity; conditions: read-out: Selectivity Index
[8] = Selectivity index, ratio of ED50 for human HepG2 cells to MIC for Pseudomonas aeruginosa PAO1 ATCC 15692; format: toxicity; conditions: read-out: Selectivity Index
Staphylococcus aureus = test: Antibacterial activity against Staphylococcus aureus 3R7089 strain Oxford/ATCC 9144 incubated for 16 hrs under shaking condition; format: functional; conditions: 3R7089 strain Oxford/ATCC 9144, 16 h; summary of the method: as §1
[9] = tested on: Staphylococcus epidermidis; test: Antibacterial activity against Staphylococcus epidermidis clinical isolate incubated for 16 hrs under shaking condition; format: functional; summary of the method: as §1
[10] = Selectivity index, ratio of ED50 for human HepG2 cells to MIC for Staphylococcus aureus 3R7089 strain Oxford/ATCC 9144; format: toxicity; conditions: read-out: Selectivity Index
[11] = Cytotoxicity against human HaCaT cells assessed as reduction in cell viability pretreated for 1 hr followed by DMEM addition measured after 24 hrs by alamar blue assay; format: cell-based; conditions: read-out: ED50
Summary of the method: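 HaCaT keratinocytes are grown in DMEM high glucose with 10% FBS and 1% P/S and seeded at 2x10^4 cells/well 24 h before treatment. Compound dilution series run 2–100 µM (5 mM DMSO stocks) in 50 µL for 1 h, then medium is added for 24 h at 37 °C, 5% CO2. alamarBlue is read after 1 h (Ex 540/Em 620). Triplicate, ≥2 occasions; ED50 from dose-response; amphotericin B positive control.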

SMILES | selectivity ratio [1] | MIC (Pseudomonas aeruginosa) | selectivity ratio [2] | CC50 at 24 h [3] | selectivity ratio [4] | selectivity ratio [5] | selectivity ratio [6] | selectivity ratio [7] | selectivity ratio [8] | MIC (Staphylococcus aureus) | MIC [9] | selectivity ratio [10] | CC50 at 24 h [11]
C[C@@H](c1ccccc1)N(CC(N)=O)C(=O)CN(C(=O)CN(CCCCCCN)C(=O)CN(C(=O)CN(C(=O)CNCCCCCCN)[C@@H](C)c1ccccc1)[C@@H](C)c1ccccc1)[C@@H](C)c1ccccc1 | 4 | > 100 µM | 1 | > 100 µM | 1 | 1 | 4 | 1 | 1 | > 100 µM | 25 µM (≈ 24.4 µg/mL) | 1 | > 100 µM
CC(c1ccccc1)N(CC(=O)N(CCCCN)CC(=O)N(CC(=O)N(CC(=O)N(CCCCN)CC(=O)N(CC(=O)N(CC(N)=O)[C@@H](C)c1ccccc1)[C@@H](C)c1ccccc1)Cc1ccc(F)cc1)Cc1ccc(F)cc1)C(=O)CN(C(=O)CNCCCCN)[C@@H](C)c1ccccc1 (single isomer, unassigned) | 22 |  | 3 | 43 µM | 22 | 5 | 33 | 3 |  | 3 µM (≈ 4.13 µg/mL) | 2 µM (≈ 2.75 µg/mL) | 14 | 65 µM
NCCCCNCC(=O)N(CC(=O)N(CC(=O)N(CCCCN)CC(=O)N(CC(=O)N(CC(=O)N(CCCCN)CC(=O)N(CC(=O)N(CC(N)=O)Cc1ccccc1)Cc1ccccc1)Cc1ccccc1)Cc1ccccc1)Cc1ccccc1)Cc1ccccc1 | 17 | > 100 µM | 1 | > 100 µM | 4 | 2 | 17 | 2 | 1 |  |  | 4 | > 100 µM
NCCCCNCC(=O)N(CC(=O)N(CC(=O)N(CCCCN)CC(=O)N(CC(=O)N(CC(=O)N(CCCCN)CC(=O)N(CC(=O)N(CC(N)=O)Cc1cccc(F)c1)Cc1cccc(F)c1)Cc1cccc(F)c1)Cc1cccc(F)c1)Cc1cccc(F)c1)Cc1cccc(F)c1 | 22 |  | 3 |  | 11 | 5 | 32 | 3 | 2 |  |  | 7 | 
C[C@H](c1ccccc1)N(CC(N)=O)C(=O)CN(C(=O)CN(CCCCN)C(=O)CN(C(=O)CN(C(=O)CN(CCCCN)C(=O)CN(C(=O)CN(C(=O)CNCCCCN)[C@H](C)c1ccccc1)[C@@H](C)c1ccccc1)[C@H](C)c1ccccc1)[C@@H](C)c1ccccc1)[C@H](C)c1ccccc1 (stereo in doubt) | 50 | > 100 µM | 1 | > 100 µM | 50 | 8 | 50 | 8 | 1 | 2 µM (≈ 2.74 µg/mL) |  | 50 | > 100 µM
NCCCCCCNCC(=O)N(CC(=O)N(CC(=O)N(CCCCCCN)CC(=O)N(CC(=O)N(CC(N)=O)Cc1ccccc1)Cc1ccccc1)Cc1ccccc1)Cc1ccccc1 (H-[Gly(N-(CH2)6NH2)][Nphe][Nphe][Gly(N-(CH2)6NH2)][Nphe][Nphe]-NH2) | 1 | > 100 µM | 1 | > 100 µM | 1 | 1 | 1 | 1 | 1 | > 100 µM | > 100 µM | 1 | > 100 µM
CC(c1ccccc1)N(CC(=O)N(CCCCN)CC(=O)N(CC(=O)N(CC(=O)N(CCCCN)CC(=O)N(CC(=O)N(CC(N)=O)[C@@H](C)c1ccccc1)Cc1ccc(F)cc1)C(C)c1ccccc1)Cc1ccc(F)cc1)C(=O)CN(Cc1ccc(F)cc1)C(=O)CNCCCCN (single isomer, unassigned) | 18 |  |  | 36 µM | 17 | 2 | 26 |  |  | 3 µM (≈ 4.14 µg/mL) | 2 µM (≈ 2.76 µg/mL) | 12 | 52 µM
NCCCCCCNCC(=O)N(CC(=O)N(CC(=O)N(CCCCCCN)CC(=O)N(CC(=O)N(CC(=O)N(CCCCCCN)CC(=O)N(CC(=O)N(CC(=O)N(CCCCCCN)CC(=O)N(CC(=O)N(CC(N)=O)Cc1ccccc1)Cc1ccccc1)Cc1ccccc1)Cc1ccccc1)Cc1ccccc1)Cc1ccccc1)Cc1ccccc1)Cc1ccccc1 (H-[Gly(N-(CH2)6NH2)][Nphe][Nphe][Gly(N-(CH2)6NH2)][Nphe][Nphe][Gly(N-(CH2)6NH2)][Nphe][Nphe][Gly(N-(CH2)6NH2)][Nphe][Nphe]-NH2) | 17 | > 100 µM | 1 | > 100 µM | 50 | 8 | 17 | 8 | 1 | 2 µM (≈ 3.64 µg/mL) | 6 µM (≈ 10.9 µg/mL) | 50 | > 100 µM
NCCCCNCC(=O)N(CC(=O)N(CC(=O)N(CCCCN)CC(=O)N(CC(=O)N(CC(=O)N(CCCCN)CC(=O)N(CC(=O)N(CC(=O)N(CCCCN)CC(=O)N(CC(=O)N(CC(N)=O)Cc1cccc(F)c1)Cc1cccc(F)c1)Cc1cccc(F)c1)Cc1cccc(F)c1)Cc1cccc(F)c1)Cc1cccc(F)c1)Cc1cccc(F)c1)Cc1cccc(F)c1 | 6 |  | 1 |  | 4 | 1 | 8 | 1 | 1 |  |  | 3 | 
NCCCCCCNCC(=O)N(CC(=O)N(CC(=O)N(CCCCCCN)CC(=O)N(CC(=O)N(CC(=O)N(CCCCCCN)CC(=O)N(CC(=O)N(CC(N)=O)Cc1ccccc1)Cc1ccccc1)Cc1ccccc1)Cc1ccccc1)Cc1ccccc1)Cc1ccccc1 (H-[Gly(N-(CH2)6NH2)][Nphe][Nphe][Gly(N-(CH2)6NH2)][Nphe][Nphe][Gly(N-(CH2)6NH2)][Nphe][Nphe]-NH2) | 33 | > 100 µM | 1 | > 100 µM | 17 | 2 | 33 | 2 | 1 | 6 µM (≈ 8.21 µg/mL) | 3 µM (≈ 4.11 µg/mL) | 17 | > 100 µM
C[C@@H](c1ccccc1)N(CC(N)=O)C(=O)CN(C(=O)CN(CCCCNC(=N)N)C(=O)CN(C(=O)CN(C(=O)CN(CCCCNC(=N)N)C(=O)CN(C(=O)CN(C(=O)CN(CCCCNC(=N)N)C(=O)CN(C(=O)CN(C(=O)CNCCCCNC(=N)N)[C@@H](C)c1ccccc1)[C@@H](C)c1ccccc1)[C@@H](C)c1ccccc1)[C@@H](C)c1ccccc1)[C@@H](C)c1ccccc1)[C@@H](C)c1ccccc1)[C@@H](C)c1ccccc1 (H-[NhArg][Nspe][Nspe][NhArg][Nspe][Nspe][NhArg][Nspe][Nspe][NhArg][Nspe][Nspe]-NH2) | 12 |  | 2 |  | 20 | 3 | 20 | 2 | 1 |  |  | 12 | 20 µM
CC(c1ccccc1)N(CC(=O)N(CCN)CC(=O)N(CC(=O)N(CC(=O)N(CCN)CC(=O)N(CC(=O)N(CC(N)=O)[C@@H](C)c1ccccc1)[C@@H](C)c1ccccc1)C(C)c1ccccc1)[C@@H](C)c1ccccc1)C(=O)CN(C(=O)CNCCN)C(C)c1ccccc1 (single isomer, unassigned) | 8 | > 100 µM | 1 | > 100 µM | 50 | 4 | 8 | 4 | 1 | 2 µM (≈ 2.57 µg/mL) |  | 50 | > 100 µM
